Measured values reported in ChEMBL document CHEMBL1152836, “10H-Phenothiazines: a new class of enzyme inhibitors for inflammatory diseases” (Eur J Med Chem, 2009).

Experiments:
[1] = Inhibition of prostaglandin synthetase
In short: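 Isolated soya bean lipoxygenase was the enzyme source. Arachidonic acid metabolites (prostaglandin E, leukotrienes) were analysed by reverse-phase ODS-18 HPLC with acetonitrile:water 70:30 mobile phase, detection at 280 nm. IC50 is the substrate concentration giving 50% inhibition. Values are the average of three independent experiments (n = 3).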

[2] = target: Glutathione hydrolase 1 proenzyme (Homo sapiens, UniProt P19440); assay: Inhibition of gamma-glutamyltranspeptidase by colorimetric assay
In short: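 Colorimetric read-out at 405 nm by a standard procedure. IC50 is the substrate concentration giving 50% inhibition of enzyme activity. Values are the average of three independent experiments (n = 3).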

[3] = Inhibition of superoxide dismutase assessed as inhibition of superoxide generation by spectrophotometry
In short: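 Superoxide generation measured in a cell-membrane-free system by spectrophotometry at 340 nm. IC50 is the substrate concentration giving 50% inhibition of enzyme activity. Values are the average of three independent experiments (n = 3).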

[4] = Inhibition of phosphodiesterase assessed as production of inorganic phosphate
In short: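 Activity measured as inorganic phosphate released with 5'-nucleotidase present in excess. IC50 is the substrate concentration giving 50% inhibition of enzyme activity. Values are the average of three independent experiments (n = 3).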

Sequence of Glutathione hydrolase 1 proenzyme (P19440 1-380 limits assumed): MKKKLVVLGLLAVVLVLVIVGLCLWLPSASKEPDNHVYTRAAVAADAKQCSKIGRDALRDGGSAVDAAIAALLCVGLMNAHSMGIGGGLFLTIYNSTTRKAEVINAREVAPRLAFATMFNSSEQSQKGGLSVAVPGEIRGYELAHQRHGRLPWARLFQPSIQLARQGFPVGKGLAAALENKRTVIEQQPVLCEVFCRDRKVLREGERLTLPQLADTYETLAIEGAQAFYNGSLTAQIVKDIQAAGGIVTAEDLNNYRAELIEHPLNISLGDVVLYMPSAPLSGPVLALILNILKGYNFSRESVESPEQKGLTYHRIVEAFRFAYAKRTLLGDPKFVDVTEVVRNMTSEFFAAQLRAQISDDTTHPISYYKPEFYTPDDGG
Sequence of Glutathione hydrolase 1 proenzyme (P19440 381-569 limits assumed): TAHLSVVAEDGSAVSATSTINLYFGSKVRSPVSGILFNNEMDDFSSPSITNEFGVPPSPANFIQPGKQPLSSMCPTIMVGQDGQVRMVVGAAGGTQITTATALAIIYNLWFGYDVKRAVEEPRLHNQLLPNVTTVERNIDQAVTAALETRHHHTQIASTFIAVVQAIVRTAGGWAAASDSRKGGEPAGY

IC50 [1] | IC50 [2] | IC50 [3] | IC50 [4] | SMILES
21 µM | 25 µM | 18 µM | 18 µM | CNC(=O)c1c(C)c2c(c(C(=O)NC)c1-c1ccccc1C)Nc1ccccc1S2
23 µM | 20 µM | 18 µM | 18 µM | CNC(=O)c1c(C)c2c(c(C(=O)NC)c1-c1ccc(Cl)cc1)Nc1ccccc1S2
18 µM | 20 µM | 15 µM | 16 µM | CNC(=O)C1=C(C)C2=C(Nc3ccccc3S2)C(C(=O)NC)C1c1ccccc1 (stereo not drawn)
28 µM | > 35 µM | 31 µM | 26 µM | CNC(=O)C1=C(C)C2=C(Nc3ccccc3S2)C(C(=O)NC)C1c1ccc(Cl)cc1 (stereo not drawn)
21 µM | 22 µM | 17 µM | 18 µM | CNC(=O)C1=C(C)C2=C(Nc3ccccc3S2)C(C(=O)NC)C1c1ccccc1C (stereo not drawn)
20 µM | > 30 µM | > 30 µM | > 30 µM | CNC(=O)C1=C(C)C2=C(Nc3ccccc3S2)C(C(=O)NC)C1c1ccccc1OC (stereo not drawn)
28 µM | > 30 µM | > 30 µM | > 30 µM | CNC(=O)C1=C(C)C2=C(Nc3ccccc3S2)C(C(=O)NC)C1c1ccc2c(c1)OCO2 (stereo not drawn)
28 µM | 36 µM | 32 µM | > 30 µM | CNC(=O)C1=C(C)C2=C(Nc3ccccc3S2)C(C(=O)NC)C1c1ccc([N+](=O)[O-])cc1 (stereo not drawn)
18 µM | 20 µM | 14 µM |  | CNC(=O)c1c(C)c2c(c(C(=O)NC)c1-c1ccccc1)Nc1ccccc1S2
22 µM | 28 µM | > 30 µM | 25 µM | CNC(=O)c1c(C)c2c(c(C(=O)NC)c1-c1ccccc1OC)Nc1ccccc1S2
18 µM | 21 µM | 19 µM | 22 µM | CNC(=O)c1c(C)c2c(c(C(=O)NC)c1-c1ccc(OC)cc1)Nc1ccccc1S2
24 µM | 18 µM | 20 µM | 20 µM | CNC(=O)c1c(C)c2c(c(C(=O)NC)c1-c1ccc3c(c1)OCO3)Nc1ccccc1S2
20 µM | 25 µM | 18 µM | 21 µM | CNC(=O)C1=C(C)C2=C(Nc3ccccc3S2)C(C(=O)NC)C1c1ccc(OC)cc1 (stereo not drawn)
15 µM | 18 µM | 20 µM | 15 µM | CNC(=O)c1c(C)c2c(c(C(=O)NC)c1-c1ccccc1Cl)Nc1ccccc1S2
16 µM | 19 µM | 18 µM | 13 µM | CNC(=O)C1=C(C)C2=C(Nc3ccccc3S2)C(C(=O)NC)C1c1ccccc1Cl (stereo not drawn)
24 µM | 36 µM | 28 µM | 22 µM | CC(=O)Oc1ccccc1C(=O)O [ASPIRIN]
